Assay results from PubChem BioAssay.
Results filed as inconclusive are left out.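 Rule for the calls, unless noted: active = RAM network inhibition above 8.4% in each of two replicates, 3 SD over the compound average; inconclusive = above 8.4% inhibition in only one replicate; inactive = 8.4% inhibition or less in each replicate.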

Columns and labels:
[1] = S. cerevisiae growth inhibition in permissive medium (OD615), pilot counter-assay for S. cerevisiae lifespan shortening project, permissive growth control (AID 705;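 active = growth inhibition above 25% in both replicates, a cutoff set 3 SD above the mean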); settings: OD615, 24 h, at 10 µM, stronger effect = higher value
Summary of the method: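 System – S. cerevisiae with engineered DeaD lifespan system · Buffer or medium – SC raffinose/galactose permissive medium · Schedule – cells pre-grown 4 h, then 24 h compound exposure, 30 °C humidified · Technique – culture turbidity as optical density at 615 nm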

[2] = S. cerevisiae growth inhibition in restrictive medium, OD615, pilot screen, restrictive growth control, yeast lifespan reduction project (AID 706;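 active = growth inhibition above a set limit, 3 SD over mean compound inhibition, in both replicates, cut at about 43% in these data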;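 note: modified DeaD lifespan yeast strain shifted to restrictive glucose medium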); settings: OD615, 48 h, at 10 µM, stronger effect = higher value
Summary of the method: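 Material: engineered S. cerevisiae DeaD strain / Medium: glucose-based CSMM-D restrictive medium / Compound: single dose of 10 µM compound final, 0.25% DMSO / Timing: 4 h pre-incubation, 48 h exposure at 30 °C / Technique: OD615 absorbance reading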

[3] = doxorubicin toxicity protection in MRP-1 cells – H69AR cells, CellTiter-Glo, duplicate, MRP-1 activator project, pilot screen (AID 807;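 active = viability increase at or above a cutoff of the median across tested compounds plus 3 SD, cut at about 8.5% in these data, passing the limit was not always enough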;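 note: compound pretreatment 18-22 h then 72 h combined with doxorubicin; 0% = doxorubicin alone and 100% = vehicle without doxorubicin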); settings: H69AR viability with doxorubicin, CellTiter-Glo luminescence; at 10 µM; stronger effect = higher value
[4] = viability of HCT116 without oncogenic beta-catenin – human colon tumor cells, pilot screen (AID 823;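 active = cell viability at or below a set limit in both duplicate runs, the limit being the all-compound median minus 4 SD, cut at about 23% in these data, passing the limit was not always enough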;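 note: 0% = wells killed by 20 µM Hyamine and 100% = untreated DMSO cell wells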); settings: HCT116 beta-catenin knockout viability, CellTiter-Glo, 60 h; at 10 µM; stronger effect = lower value
[5] = viability of PTEN-null HCT116 cells – cell-based, HCT116 clonal line, CellTiter-Glo, pilot screen (AID 824;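 active = viability at or below 27.92% in each of two runs, the all-compound median minus 4 SD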;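 note: 0% = 20 µM Hyamine control and 100% = vehicle cell control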); settings: HCT116 PTEN-deleted viability, 60 h, at 10 µM, stronger effect = lower value
[6] = RAM pathway blockade in budding yeast – dse1pr::URA3 reporter, 5-FOA selection, pilot screen (AID 869;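 active = inhibition over a set limit, the all-compound mean plus 3 SD, in both replicate runs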;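 note: 0% = DMSO wells with no growth and 100% = 10 µM 1-NA-PP1 with full growth; RAM network block rescues cells from 5-FOA so hits raise OD615 growth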); settings: S. cerevisiae dse1pr::URA3 5-FOA growth, OD615, 2 d; at 10 µM; stronger effect = higher value; strain carries analog-sensitive mutant Cbk1 kinase
[7] = RAM signaling pathway blockade in yeast – S. cerevisiae, Pdr1DBD-CYC8 efflux-inhibited sensitized strain, primary screen (AID 1298);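 note: 0% = DMSO untreated cells without growth and 100% = 10 µM 1-NA-PP1 full growth; higher means more yeast growth rescued from 5-FOA killing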; settings: S. cerevisiae cbk1-as DSE1-URA3 strain, 5-FOA growth OD615, 2 d; at 50 µM; stronger effect = higher value

COc1ccc(-c2nnc(NC(=O)C(C)C)s2)c(OC)c1
inactive: growth inhibition [1] -18.6% | growth inhibition [2] -10.3% | viability increase [3] -2.16% | viability [4] 96% | viability [5] 88.8% | inhibition [6] 4.28% | RAM network inhibition [7] 9.53%

COc1ccc(OC)c2c1sc(=NC(=O)C(C)(C)C)n2C
inactive: growth inhibition [1] -7.64% | growth inhibition [2] 6.31% | viability increase [3] -6.23% | viability [4] 84.1% | viability [5] 79.6% | inhibition [6] 3.72% | RAM network inhibition [7] 6.93%

CCOC(=O)C1CCCCN1Cc1cc(Cl)ccc1O (centres undefined)
inactive: growth inhibition [1] -3.16% | growth inhibition [2] -13.2% | viability increase [3] 0.31% | viability [4] 87% | viability [5] 81% | inhibition [6] 0.74% | RAM network inhibition [7] 3.98%

COc1cc(C(=O)Oc2ccccc2N)cc(OC)c1OC
inactive: growth inhibition [1] -19.6% | growth inhibition [2] 11.3% | viability increase [3] -2.84% | viability [4] 102% | viability [5] 96% | inhibition [6] -0.31% | RAM network inhibition [7] 1.19%

Cn1c(C(=O)N2CCN(c3ccccn3)CC2)cc2c(=O)n(C)c3ccccc3c21
inactive: growth inhibition [1] 2.93% | growth inhibition [2] 16.5% | viability increase [3] -2.39% | viability [4] 102% | viability [5] 97.4% | inhibition [6] 0.875% | RAM network inhibition [7] -0.81%

Cc1cc(C)n(-c2nc3ccccc3nc2Nc2ccc(CC(=O)O)cc2)n1
inactive: growth inhibition [1] 5.73% | growth inhibition [2] -0.88% | viability increase [3] -1.81% | viability [4] 98.8% | viability [5] 95.5% | inhibition [6] -1.14% | RAM network inhibition [7] -2.71%

CCCS(=O)(=O)c1nc(S(=O)(=O)c2ccc(C)cc2)c(NCCCN2CCOCC2)s1
inactive: growth inhibition [1] 0.84% | growth inhibition [2] -0.48% | viability increase [3] -1.8% | viability [4] 91.8% | viability [5] 99.9% | inhibition [6] 0.475% | RAM network inhibition [7] 5.15%

C(=N\n1cnnc1)/C1CCCCC1
inactive: growth inhibition [1] -4.95% | growth inhibition [2] -1.24% | viability increase [3] -2.8% | viability [4] 101% | viability [5] 98.4% | inhibition [6] 0.19% | RAM network inhibition [7] 6.93%

COc1ccc(-n2c(SCC(=O)Nc3ccccc3)nc3c(c2=O)SCC3)cc1
inactive: growth inhibition [1] -1.34% | growth inhibition [2] 0.23% | viability increase [3] 3.8% | viability [4] 101% | viability [5] 96% | inhibition [6] 0.755% | RAM network inhibition [7] 9.27%

O=C(O)CC1C(=O)NCCN1Cc1ccc(F)c(F)c1 (centres undefined)
inactive: growth inhibition [1] -11.2% | growth inhibition [2] 3.21% | viability increase [3] -1.31% | viability [4] 99.4% | viability [5] 88.2% | inhibition [6] 3.32% | RAM network inhibition [7] -0.21%

CCCc1ccc(Oc2cn[nH]c2-c2ccc(O)cc2O)cc1
inactive: growth inhibition [1] -16.3% | growth inhibition [2] -10.3% | viability increase [3] -3.5% | viability [4] 82.4% | viability [5] 78.7% | inhibition [6] 0.7% | RAM network inhibition [7] 2.88%

CCCCC(CC)C(=O)NCCCN1CCN(CCCNC(=O)C(CC)CCCC)CC1 (centres undefined)
inactive: growth inhibition [1] -6.17% | growth inhibition [2] 2.97% | viability increase [3] -1.81% | viability [4] 87.3% | viability [5] 90.6% | inhibition [6] -0.16% | RAM network inhibition [7] 2.42%

O=C(NCCN1C(=O)C2C3C=CC(C3)C2C1=O)Nc1ccc(Br)cc1 (centres undefined)
inactive: growth inhibition [1] -9% | growth inhibition [2] 9.2% | viability increase [3] -1.13% | viability [4] 103% | viability [5] 88.3% | inhibition [6] 0.81% | RAM network inhibition [7] 0.1%

O=C(CSc1nc(-c2ccco2)cc(C(F)(F)F)n1)NC1CCCC1
inactive: growth inhibition [1] -9.81% | growth inhibition [2] 5.25% | viability increase [3] -0.46% | viability [4] 89.3% | viability [5] 89.5% | inhibition [6] 0.995% | RAM network inhibition [7] 1%

COc1ccc(-n2nc(C(=O)N3CCC(C#N)CC3)c3c4ccccc4n(C)c3c2=O)cc1
inactive: growth inhibition [1] -14.9% | growth inhibition [2] -27% | viability increase [3] -4.6% | viability [4] 92.2% | viability [5] 88.9% | inhibition [6] 1.95% | RAM network inhibition [7] 7.49%

CCCCN(CC)CCNC(=O)Cn1cnc2sc(C)c(S(=O)(=O)N3CCOCC3)c2c1=O
inactive: growth inhibition [1] -7.83% | growth inhibition [2] 0.72% | viability increase [3] -0.05% | viability [4] 99.5% | viability [5] 98.4% | inhibition [6] 2.3% | RAM network inhibition [7] 0.78%

CS(=O)(=O)N(CC(=O)NCc1ccco1)c1ccc(Cl)c(C(F)(F)F)c1
inactive: growth inhibition [1] -19% | growth inhibition [2] -22.3% | viability increase [3] -3.58% | viability [4] 92.8% | viability [5] 88.2% | inhibition [6] 0.705% | RAM network inhibition [7] 7.07%
